21 compounds from ChEMBL document CHEMBL3399928, “Design and synthesis of novel 2-(indol-5-yl)thiazole derivatives as xanthine oxidase inhibitors” (Bioorg Med Chem Lett, 2015) can be followed below.

Data set [1] is described as follows: Inhibition of butter milk Xanthine oxidase using xanthine as substrate preincubated for 3 mins by spectrophotometry. The essentials:
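Buttermilk xanthine oxidase at 0.05 U/mL in 50 mM phosphate buffer with test compound; reaction started with 200 µM xanthine stock. Uric acid formation read at 293 nm, with linear Vmax over 5 min taken as initial velocity. Inhibition was calculated against the uninhibited rate, and IC50 was taken as the concentration giving 50% inhibition.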

The nature of data set [2]: Half life in rat liver microsomes. Format: ADME. A general note: Microsomes from liver hold many membrane-bound enzymes, among them those of drug oxidation.
Data set [3] can be described thus: Cytotoxicity against primary rat hepatocytes. Format: cell-based, Hepatocyte.
Data set [4] in a line: Cmax in Sprague-Dawley rat at 10 mg/kg, po. Format: ADME, organism-based. Details: dose 10 mg/kg, route oral. The note with it: in vivo. The gist of the method: (§1)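 Single oral dose of 10 mg/kg in Sprague-Dawley rats; plasma followed over 24 h; Cmax, Tmax, AUC, half-life and bioavailability derived from the plasma profile; n = 3.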
A short description of data set [5]: AUC (0 to last) in Sprague-Dawley rat at 10 mg/kg, po. The note with it: plasma. Set-up: time 0 - last, dose 10 mg/kg, route oral. It is filed as ADME, organism-based. The essentials: as §1
A short description of data set [6]: AUC (0 to last) in Sprague-Dawley rat at 2 mg/kg, iv. Set-up: dose 2 mg/kg, route intravenous, time 0 - last. The note with it: plasma. It is filed as ADME, organism-based. The gist of the method: (§2)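 Single intravenous dose of 2 mg/kg in Sprague-Dawley rats; AUC, half-life, clearance and Vd derived from the plasma profile; n = 3.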
Data set [7] can be described thus: AUC (0 to infinity) in Sprague-Dawley rat at 2 mg/kg, iv. It is filed as ADME, organism-based. Set-up: time infinity, dose 2 mg/kg, route intravenous. The note with it: plasma. The essentials: as §2
A short description of data set [8]: Half life in Sprague-Dawley rat at 2 mg/kg, iv. It is filed as ADME, organism-based. Details: dose 2 mg/kg, route intravenous. The note with it: in vivo. The gist of the method:
as §2

Data set [9] in a line: Clearance in Sprague-Dawley rat at 2 mg/kg, iv. Format: ADME, organism-based. Details: dose 2 mg/kg, route intravenous. The note with it: in vivo. The essentials:
as §2

Data set [10] is described as follows: Volume of distribution in Sprague-Dawley rat at 2 mg/kg, iv. Particulars: in vivo. Set-up: dose 2 mg/kg, route intravenous. It is filed as ADME, organism-based. The essentials:
as §2

In a further data set the test system is Rattus norvegicus. Nature of the data set: Inhibition of uric acid production in Sprague-Dawley rat at 10 mg/kg, po measured 1 hr post dose. Format: functional. The gist of the method: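 Male SD rats (about 200 g) received potassium oxonate 300 mg/kg i.p. in 0.8% carboxymethylcellulose. One hour later, compound at 10 mg/kg in PEG400/ethanol (2:1) was given orally, and blood was sampled 1 h after dosing. Plasma uric acid was scaled with the normal group as 100% and the oxonate control as 0% inhibition. ANOVA with Dunnett's post-test was used.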

A short description of data set [11]: AUC (0 to infinity) in Sprague-Dawley rat at 10 mg/kg, po. Details: time infinity, dose 10 mg/kg, route oral. Format: ADME, organism-based. Particulars: plasma. The gist of the method: as §1
The nature of data set [12]: Tmax in Sprague-Dawley rat at 10 mg/kg, po. Format: ADME, organism-based. Set-up: dose 10 mg/kg, route oral. Particulars: in vivo. The essentials:
as §1

Data set [13] is described as follows: Half life in Sprague-Dawley rat at 10 mg/kg, po. Format: ADME, organism-based. Set-up: dose 10 mg/kg, route oral. The note with it: in vivo. The essentials:
as §1

Data set [14] in a line: Oral bioavailability in Sprague-Dawley rat at 10 mg/kg. Format: ADME, organism-based. The note with it: in vivo. The essentials: as §1
A further data set relates to Plasma. The data set can be described thus: Plasma concentration in Sprague-Dawley rat at 10 mg/kg, po. Format: ADME, organism-based. Details: dose 10 mg/kg, route oral. The note with it: in vivo. The gist of the method: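 Oral dose of 10 mg/kg in Sprague-Dawley rats; plasma concentration measured 1 h after administration.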

As usually defined, the IC50 is the concentration needed to halve the response being measured. Low values mean greater potency in that assay, high ones weaker potency in that assay. One may read the half-life as how long it takes for the measured level to halve. A lower half-life goes with rapid decline. The compound `Cc1nc(-c2ccc3c(ccn3CC(C)C)c2)sc1C(=O)O` showed an IC50 in data set [1] of 110 nM. The compound further returned a half-life in data set [2] of 0.458 h.

`Cc1nc(-c2ccc3c(c2)c(Cl)cn3CC(C)C)sc1C(=O)O` displayed an IC50 in [1] of 5.7 nM. The compound further registered a half-life in data set [2] of 0.103 h.

In the case of `Cc1nc(-c2ccc3c(c2)c(Cl)cn3C(C)C)sc1C(=O)O`, in [1], half-maximal inhibition (IC50) required 7.3 nM. Moreover, the half-life in [2] worked out at 1.6 h.

As to `Cc1nc(-c2ccc3c(c2)c(Cl)c(C)n3CC(C)C)sc1C(=O)O`, in data set [1], the midpoint of inhibition, the IC50, lay at 16 nM. Besides, the half-life in data set [2] amounted to 0.11 h.

In turn, `Cc1nc(-c2ccc3c(c2)c([N+](=O)[O-])cn3C(C)C)sc1C(=O)O` had an IC50 in [1] of 4.2 nM. The compound also registered a half-life in data set [2] of 1.32 h.

Turning to `COCCn1cc([N+](=O)[O-])c2cc(-c3nc(C)c(C(=O)O)s3)ccc21`, half-maximal inhibition in data set [1] (IC50) required 12 nM.

By CC50 is commonly meant the concentration that lowers cell viability or growth by half. `Cc1nc(-c2ccc3c(c2)c(C#N)cn3CC(C)C)sc1C(=O)O` returned an IC50 in data set [1] of 5.5 nM. Also, in [2], the half-life turned out to be 1.76 h. The CC50 in data set [3] amounted to 82000 nM.

Broadly, the Cmax is the maximum level reached in the sampled fluid or tissue. Usually AUC(0-t) stands for the area under the concentration-time curve up to a stated or last time point. A higher AUC(0-t) goes with high exposure. In the case of `CC(C)n1cc(C#N)c2cc(-c3ncc(C(=O)O)s3)ccc21`, the concentration for half-maximal inhibition (IC50) in [1] was determined as 4.4 nM. The compound also showed a Cmax in data set [4] of 940 ng/mL. The area under the curve AUC(0-t) in [5] worked out at 5390 ng·h/mL.

Compound `CC(C)n1cc(C#N)c2cc(-c3nc(C(F)(F)F)c(C(=O)O)s3)ccc21` had an IC50 in data set [1] of 895 nM.

In data set [1], `COc1nc(-c2ccc3c(c2)c(C#N)cn3C(C)C)sc1C(=O)O` yielded an IC50 of 90 nM.

A word on the AUC(0-inf): it is total exposure, with the tail of the curve extrapolated. A higher AUC(0-inf) goes with more exposure. What is called clearance is the rate of elimination divided by the concentration. Low readings indicate inefficient removal, high ones efficient removal. The Vd is a proportionality between amount in the body and measured concentration, not a real space. Broadly, the inhibition in vivo is the change of the read-out against control, counted positive when it falls. Lower therefore signals a weak effect. The Tmax is the time at which the peak concentration occurs. One may read the bioavailability as the share of a dose that reaches the circulation, judged against a reference dose that is usually intravenous. Read a low bioavailability as poor availability. In the case of `Cc1nc(-c2ccc3c(c2)c(C#N)cn3C(C)C)sc1C(=O)O`, the results for the AUC(0-t) in data set [6] and in data set [5] were 12400 ng·h/mL and 47300 ng·h/mL, respectively. Further, the AUC(0-inf) in data set [7] was 12500 ng·h/mL; in [11], 52900 ng·h/mL. Also, the half-life was 4.37 h in data set [8] and 7.95 h in data set [13]. In [9], this compound showed a clearance of 2.69 mL/min/kg. Moreover, in [10], the Vd came to 0.635 L/kg. Besides, the IC50 in [1] turned out to be 3.5 nM. Besides, the Cmax in data set [4] worked out at 3980 ng/mL. In addition, the CC50 in data set [3] is 200000 nM. This compound registered an inhibition in vivo at 10 mg/kg in the data set on Rattus norvegicus of 60%. For the same compound, the time of peak concentration (Tmax) in [12] worked out at 6 h. The compound further yielded a bioavailability in data set [14] of 84.3%.

Compound `Cc1nc(-c2ccc3c(c2)c(C#N)c(C)n3C(C)C)sc1C(=O)O` showed an IC50 in [1] of 10.7 nM. Further, the inhibition in vivo at 10 mg/kg in the data set with Rattus norvegicus amounted to 8.6%.

In data set [1], `Cc1nc(-c2ccc3c(c2)c(C#N)cn3C(C)CF)sc1C(=O)O` (configuration not stated) displayed a concentration for half-maximal inhibition (IC50) of 4.9 nM. Besides, in the data set with Rattus norvegicus, the inhibition in vivo at 10 mg/kg worked out at 22.3%.

With `Cc1nc(-c2ccc3c(c2)c(C#N)cn3C(C)CO)sc1C(=O)O` (configuration not stated), it took 3 nM to reach half-maximal inhibition in [1] (IC50). The compound further came in with an inhibition in vivo at 10 mg/kg in the data set with Rattus norvegicus of 8.5%.

Compound `COCC(C)n1cc(C#N)c2cc(-c3nc(C)c(C(=O)O)s3)ccc21` (configuration not stated) displayed a half-maximal inhibitory concentration (IC50) in data set [1] of 9 nM. The compound further yielded an inhibition in vivo at 10 mg/kg in the data set with Rattus norvegicus of 14.1%.

Take `Cc1nc(-c2ccc3c(c2)c(C#N)cn3CCS(C)(=O)=O)sc1C(=O)O`: the Cp with Plasma was under 20 ng/mL. The compound also gave an IC50 in data set [1] of 12.3 nM. In the data set with Rattus norvegicus, this compound came in with an inhibition in vivo at 10 mg/kg of 0%.

`CC(=O)NCCn1cc(C#N)c2cc(-c3nc(C)c(C(=O)O)s3)ccc21` gave a Cp with Plasma of under 20 ng/mL. Besides, the IC50 in data set [1] amounted to 5.6 nM. The inhibition in vivo at 10 mg/kg in the data set on Rattus norvegicus is 0%.

Consider `Cc1nc(-c2ccc3c(c2)c(C#N)cn3CCNS(C)(=O)=O)sc1C(=O)O`, for which, in [1], the IC50 was 6 nM. The inhibition in vivo at 10 mg/kg in the data set on Rattus norvegicus turned out to be 0%.

Take `Cc1nc(-c2ccc3c(c2)c(C#N)cn3Cc2ccccc2)sc1C(=O)O`: in [1], the concentration for half-maximal inhibition (IC50) turned out to be 3.9 nM. 10 mg/kg produced 10% inhibition in vivo with Rattus norvegicus.

Compound `Cc1nc(-c2ccc3c(c2)c(C#N)cn3Cc2ccc(F)cc2F)sc1C(=O)O` showed an IC50 in [1] of 8.6 nM. The compound further had an inhibition in vivo at 10 mg/kg in the data set with Rattus norvegicus of 16%.

The compound `Cc1nc(-c2ccc(OCC(C)C)c(C#N)c2)sc1C(=O)O` [FEBUXOSTAT] yielded an IC50 in data set [1] of 3.1 nM. Besides, the half-life in data set [2] was 2.9 h. The Cmax in data set [4] amounted to 16400 ng/mL. Besides, the AUC(0-t) in data set [5] was 61500 ng·h/mL.
